Test results reported in ChEMBL document CHEMBL2169814, “Structure-based design, synthesis, and characterization of dual hotspot small-molecule HIV-1 entry inhibitors” (J Med Chem, 2012).
Active and inactive are the calls of the source. The rule behind the calls is not given here.

What was measured:
[1] = Inhibition of recombinant HIV-1 YU2 envelope glycoprotein-120 assessed as inhibition of viral entry in canine Cf2Th cells expressing CD4/CCR5 after 2 to 4 hrs by luciferase activity based luminescence assay; type: cell-based, Human immunodeficiency virus 1
Procedure, shortened: (§1)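 Single-round luciferase-encoding recombinant HIV-1 pseudotyped with wild-type or mutant YU2 Env, made in 293T cells and dosed by RT units. Cf2Th/CD4-CCR5 cells seeded 24 h before. […] Cells lysed by freeze-thaw; luciferase read by luminometer.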

[2] = tested on: Human immunodeficiency virus 1; assay: Antiviral activity against HIV-1 clade C Env pseudovirus assessed as geometric mean titer for virus neutralization to infect human TZM-bl cells by luciferase assay; type: functional, organism-based
Procedure, shortened: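 Env-pseudoviruses were made in 293T cells cotransfected with rev/env plasmid and the env-deficient pSGΔ3env backbone, then harvested at 2 days. Virus (MOI ~0.01–0.1) was preincubated 30 min at 37°C with serially diluted compound in medium containing 10% DMSO, in duplicate, then used to infect TZM-bl cells. Luciferase read-out; IC50 from a 5-parameter Hill fit; geometric mean across isolates.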

[3] = tested on: Human immunodeficiency virus 1; assay: Antiviral activity against HIV-1 clade B Env pseudovirus assessed as geometric mean titer for virus neutralization to infect human TZM-bl cells by luciferase assay; type: functional, organism-based; conditions: Human immunodeficiency virus 1, clade B
Procedure, shortened: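 Env-pseudoviruses made in 293T cells co-transfected with rev/env plasmid and env-deficient backbone (pSGΔ3env); supernatants harvested at 2 days, filtered. Virus (MOI ~0.01–0.1) preincubated 30 min at 37°C with serially diluted reagent (media with 10% DMSO), duplicate wells, then used to infect TZM-bl cells. Luciferase read-out; 5-parameter hill fit gives IC50/IC80; geometric mean titer across isolates.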

[4] = Inhibition of ampotrophic murine leukemia virus envelope glycoprotein assessed as inhibition of viral entry in canine Cf2Th cells expressing human CD4 and CCR5 after 2 to 4 hrs by luciferase activity based luminescence assay
[5] = tested on: Human immunodeficiency virus 1; assay: Increase in binding of full length of HIV1 YU2 gp120 expressed into 17b in canine Cf2Th-CCR5 by SPR assay
[6] = Inhibition of recombinant HIV-1 HXBc2 envelope glycoprotein-120 assessed as inhibition of viral entry in canine Cf2Th cells expressing CD4/CCR5 after 2 to 4 hrs by luciferase activity based luminescence assay; type: cell-based, Human immunodeficiency virus 1
Procedure, shortened: (§2)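 Single-round luciferase-reporter viruses were made in 293T cells with Gag-Pol packaging and Env plasmids (A-MLV Env plus rev), then normalized by RT activity. […] Cf2Th/CD4-CCR5 or CD4-CXCR4 targets were exposed for 2–4 h, cultured 48 h, lysed by freeze-thaw, and luciferase was read.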

[7] = tested on: Human immunodeficiency virus 1; assay: Increase in binding of minimal core of HIV1 YU2 gp120 into 17b in canine Cf2Th-CCR5 by SPR assay
[8] = Inhibition of recombinant HIV-1 KB9 envelope glycoprotein-120 assessed as inhibition of viral entry in canine Cf2Th cells expressing CD4/CCR5 after 2 to 4 hrs by luciferase activity based luminescence assay; type: cell-based, Human immunodeficiency virus 1; procedure, shortened: as §2
[9] = Inhibition of recombinant HIV-1 ADA envelope glycoprotein-120 assessed as inhibition of viral entry in canine Cf2Th cells expressing CD4/CCR5 after 2 to 4 hrs by luciferase activity based luminescence assay; type: cell-based, Human immunodeficiency virus 1; procedure, shortened: as §2
[10] = Inhibition of recombinant HIV-1 89.6 envelope glycoprotein-120 assessed as inhibition of viral entry in canine Cf2Th cells expressing CD4/CCR5 after 2 to 4 hrs by luciferase activity based luminescence assay; type: cell-based, Human immunodeficiency virus 1; procedure, shortened: as §2
[11] = Inhibition of recombinant HIV-1 JRFL envelope glycoprotein-120 assessed as inhibition of viral entry in canine Cf2Th cells expressing CD4/CCR5 after 2 to 4 hrs by luciferase activity based luminescence assay; type: cell-based, Human immunodeficiency virus 1; procedure, shortened: as §2
[12] = tested on: Human immunodeficiency virus 1; assay: Antiviral activity against HIV-1 YU2 infected in canine Cf2Th-CCR5 cells assessed as activation of viral infectivity after 2 to 4 hrs by luminometer relative to TS-II-224; type: functional, organism-based
[13] = tested on: Envelope glycoprotein gp160 (Human immunodeficiency virus type 1 group M subtype B (isolate HXB2)(HIV-1)), P04578 [S375W]; assay: Inhibition of recombinant HIV-1 YU2 envelope glycoprotein-120 S375W mutant assessed as inhibition of viral entry in canine Cf2Th cells expressing CD4/CCR5 after 2 to 4 hrs by luciferase activity based luminescence assay; type: cell-based; conditions: Human immunodeficiency virus 1; procedure, shortened: as §1
[14] = Binding affinity to HIV-1 YU2 gp120 at 80 to 130 uM by VP-ITC analysis; set-up: species or system Human immunodeficiency virus 1
[15] = Cytotoxicity against canine Cf2Th-CD4-CCR5 assessed as cell viability at 1 to 100 uM after 48 hrs by luminometer; type: cell-based, Canis lupus familiaris; conditions: dog, thymocyte
Procedure, shortened: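 Cf2Th/CD4-CCR5 cells were seeded at 6×10^3/well 24 h ahead and exposed to compound at 1–100 μM (DMSO at 2% as control) for 2–4 h at 37°C. Medium was then topped up and cells were incubated 48 h at 37°C. After 30 min at room temperature, CellTiter-Glo was added for 5–10 min, and luminescence was read for 5 s.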

[16] = tested on: Human immunodeficiency virus 1; assay: Antiviral activity against HIV-1 YU2 infected in canine Cf2Th-CCR5 cells assessed as activation of viral infectivity after 2 to 4 hrs by luminometer relative to NBD-556; type: functional, organism-based
[17] = tested on: Human immunodeficiency virus 1; assay: Antiviral activity against HIV-1 YU2 infected in canine Cf2Th-CCR5 cells assessed as activation of viral infectivity after 2 to 4 hrs by luminometer relative to JRC-I-191; type: functional, organism-based

Structure (SMILES)	IC50 [1]	Activity [2]	IC50 [3]	IC50 [4]	Activity [5]	IC50 [6]	Activity [7]	IC50 [8]	IC50 [9]	IC50 [10]	IC50 [11]	Activity [12]	Activity [13]	Kd [14]	Activity [15]	Activity [16]	Activity [17]
CC1(C)CC(NC(=O)C(=O)Nc2ccc(Cl)cc2)CC(C)(C)N1	> 100 µM	Active	29.3 µM	> 100 µM	–	–	–	–	–	–	–	–	–	–	–	–	–
N[C@H]1Cc2ccccc2[C@@H]1NC(=O)C(=O)Nc1ccc(Cl)c(F)c1	53.9 µM	–	–	56.9 µM	Active	50 µM	Active	50 µM	50 µM	50 µM	50 µM	Active	–	–	–	–	–
N=C(N)N[C@@H]1Cc2ccccc2[C@H]1NC(=O)C(=O)Nc1ccc(Cl)c(F)c1	21.3 µM	Active	8.9 µM	> 100 µM	Active	–	Active	–	–	–	–	inactive	inactive	0.3 µM	–	–	–
N[C@@H]1Cc2ccccc2[C@H]1NC(=O)C(=O)Nc1ccc(Cl)c(F)c1	86.9 µM	–	–	85.9 µM	Active	50 µM	Active	50 µM	50 µM	50 µM	50 µM	Active	–	1.1 µM	–	–	–
N=C(N)N[C@H]1Cc2ccccc2[C@@H]1NC(=O)C(=O)Nc1ccc(Cl)c(F)c1.O=CO	22.9 µM	Active	7.9 µM	> 100 µM	Active	–	Active	–	–	–	–	inactive	inactive	0.25 µM	Non-toxic	–	–
CC1(C)CC(NC(=O)C(=O)Nc2ccc(Cl)c(F)c2)CC(C)(C)N1	54.4 µM	–	–	> 100 µM	–	–	–	–	–	–	–	–	–	–	–	Active	–
CN1C(C)(C)CC(NC(=O)C(=O)Nc2ccc(Cl)c(F)c2)CC1(C)C	48.8 µM	–	–	93.4 µM	Active	–	Active	–	–	–	–	–	–	–	–	–	Active
CC1(C)CC(NC(=O)C(=O)Nc2ccc(Br)cc2)CC(C)(C)N1	> 100 µM	–	–	> 100 µM	–	–	–	–	–	–	–	–	–	2.2 µM	–	Active	–
